ChEMBL document CHEMBL1132791, “1-Oxacephem-based human chymase inhibitors: discovery of stable inhibitors in human plasma” (Bioorg Med Chem Lett, 2000)

Experiments:
Plasminogen = Plasminogen (Rattus norvegicus, UniProt Q01177); experiment: Inhibitory concentration was measured against plasmin
Prothrombin = Prothrombin (Homo sapiens, UniProt P00734); experiment: Inhibitory concentration was measured against thrombin
Serine protease 1 = Serine protease 1 (Homo sapiens, UniProt P07477); experiment: Inhibitory concentration was measured against trypsin
[1] = The percent remaining in human plasma after 30 min was determined; assay type: ADME, cell-free; settings: read-out: Stability
Procedure, shortened: (§1)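 Compound, dissolved in DMSO, was spiked into human plasma and incubated at 37 °C. Stability was read as the percentage of intact compound left after 30 min. Half-life in human plasma was taken from this same incubation.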

Chymase = biological target: T1, Chymase (Homo sapiens, UniProt P23946); experiment: Inhibition of human Serine protease chymase
T1 sequence (P23946 whole entry): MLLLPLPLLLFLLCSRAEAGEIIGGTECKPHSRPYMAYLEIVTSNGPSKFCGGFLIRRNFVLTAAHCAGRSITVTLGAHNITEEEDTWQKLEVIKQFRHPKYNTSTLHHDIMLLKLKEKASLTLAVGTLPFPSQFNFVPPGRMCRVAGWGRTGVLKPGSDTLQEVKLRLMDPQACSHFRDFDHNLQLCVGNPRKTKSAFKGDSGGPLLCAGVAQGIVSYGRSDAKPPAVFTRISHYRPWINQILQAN

[2] = The compound was evaluated for its half-life period; assay type: ADME; procedure, shortened: as §1
Neutrophil elastase = biological target: T2, Neutrophil elastase (Homo sapiens, UniProt P08246); experiment: Inhibitory concentration was measured against elastase
T2 sequence (P08246 whole entry): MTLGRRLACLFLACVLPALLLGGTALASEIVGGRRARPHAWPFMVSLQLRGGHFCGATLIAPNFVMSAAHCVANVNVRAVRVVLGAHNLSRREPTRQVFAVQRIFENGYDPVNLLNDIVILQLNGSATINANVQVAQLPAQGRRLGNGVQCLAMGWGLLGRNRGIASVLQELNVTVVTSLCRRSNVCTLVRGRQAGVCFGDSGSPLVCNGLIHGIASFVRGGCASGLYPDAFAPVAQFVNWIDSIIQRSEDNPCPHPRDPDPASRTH

Chymotrypsinogen A = Chymotrypsinogen A (Bos taurus, UniProt P00766); experiment: Inhibitory concentration was measured against alpha-chymotrypsin

Serine protease 1, sequence (P07477 whole entry): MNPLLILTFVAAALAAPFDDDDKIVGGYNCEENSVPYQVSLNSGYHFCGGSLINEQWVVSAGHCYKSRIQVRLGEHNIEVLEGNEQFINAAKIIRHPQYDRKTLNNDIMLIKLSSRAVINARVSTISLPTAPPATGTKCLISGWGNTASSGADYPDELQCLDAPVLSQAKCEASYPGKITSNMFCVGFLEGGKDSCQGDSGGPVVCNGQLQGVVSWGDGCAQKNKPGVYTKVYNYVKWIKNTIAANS
Plasminogen, sequence (Q01177 97-581 limits assumed): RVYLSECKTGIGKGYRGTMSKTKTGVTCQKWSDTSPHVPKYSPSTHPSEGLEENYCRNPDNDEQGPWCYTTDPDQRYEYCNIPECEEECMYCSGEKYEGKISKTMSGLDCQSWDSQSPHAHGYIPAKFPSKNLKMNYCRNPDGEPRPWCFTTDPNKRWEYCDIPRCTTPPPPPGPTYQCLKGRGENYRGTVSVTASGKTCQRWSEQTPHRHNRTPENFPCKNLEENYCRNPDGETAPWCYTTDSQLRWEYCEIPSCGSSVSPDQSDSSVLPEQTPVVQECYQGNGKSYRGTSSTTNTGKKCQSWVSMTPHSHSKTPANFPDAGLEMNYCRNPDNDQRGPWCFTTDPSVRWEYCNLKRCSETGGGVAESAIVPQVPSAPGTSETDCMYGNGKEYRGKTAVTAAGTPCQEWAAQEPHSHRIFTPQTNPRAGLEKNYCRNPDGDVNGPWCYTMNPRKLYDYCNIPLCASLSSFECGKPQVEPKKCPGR
Plasminogen, sequence (Q01177 582-812 limits assumed): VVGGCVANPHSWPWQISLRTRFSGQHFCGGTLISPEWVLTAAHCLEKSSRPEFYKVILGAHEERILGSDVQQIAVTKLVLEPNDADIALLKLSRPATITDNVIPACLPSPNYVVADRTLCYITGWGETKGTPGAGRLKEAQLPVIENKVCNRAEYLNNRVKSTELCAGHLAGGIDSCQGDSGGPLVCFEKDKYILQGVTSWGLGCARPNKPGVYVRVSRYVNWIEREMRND

| remaining at 0.5 h [1] | Compound | other results |
| --- | --- | --- |
| 13% | CO[C@@]1(NC(=O)Cc2ccc(O)cc2)C(=O)N2C(C(=O)OCc3cccc(C)c3)=C(CSc3nnc(C)s3)CO[C@@H]21 | – |
| 40% | CO[C@@]1(NC(=O)Cc2ccc(O)cc2)C(=O)N2C(C(=O)OC(c3ccccc3)c3ccccc3)=C(CSc3nnnn3C)CO[C@@H]21 | – |
| 10% | CO[C@@]1(NC(=O)Cc2ccc(O)cc2)C(=O)N2C(C(=O)OCc3cccc(C)c3)=C(CSc3nnnn3C)CO[C@@H]21 | – |
| 5% | CO[C@@]1(NC(=O)Cc2ccc(O)cc2)C(=O)N2C(C(=O)OCc3cccc(C)c3)=C(CSc3nnnn3CC(=O)O)CO[C@@H]21 | – |
| 59% | CO[C@@]1(NC(=O)Cc2ccc(O)cc2)C(=O)N2C(C(=O)OCc3cccc(C)c3)=C(C)CO[C@@H]21 | IC50 (Chymase): > 10000 nM |
| 11% | COc1ccccc1C(=O)N[C@]1(OC)C(=O)N2C(C(=O)OCc3cccc(C)c3)=C(CSc3nnnn3CC(=O)O)CO[C@@H]21 | half-life [2]: < 0.167 h |

Further lines, the compound ahead of its results:

| Compound | remaining at 0.5 h [1] | other results |
| --- | --- | --- |
| CCOc1ccccc1C(=O)N[C@]1(OC)C(=O)N2C(C(=O)OCc3ccc(C(=O)O)cc3)=C(CSc3nnnn3C)CO[C@@H]21 | 87% | IC50 (Plasminogen): > 10000 nM; IC50 (Prothrombin): 3600 nM; IC50 (Serine protease 1): 2100 nM; IC50 (Chymase): 27 nM; half-life [2]: 1.5 h; IC50 (Neutrophil elastase): 9500 nM; IC50 (Chymotrypsinogen A): 160 nM |
| COc1ccccc1C(=O)N[C@]1(OC)C(=O)N2C(C(=O)OC(c3ccccc3)c3ccccc3)=C(CSc3nnnn3C)CO[C@@H]21 | 73% | – |
| CO[C@@]1(NC(=O)c2ccccc2OC(C)C)C(=O)N2C(C(=O)OCc3ccc(C(=O)O)cc3)=C(CSc3nnnn3C)CO[C@@H]21 | 42% | – |
| CCCOc1ccccc1C(=O)N[C@]1(OC)C(=O)N2C(C(=O)OCc3ccc(C(=O)O)cc3)=C(CSc3nnnn3C)CO[C@@H]21 | 26% | – |
| CO[C@@]1(NC(=O)c2ccccc2Oc2ccccc2)C(=O)N2C(C(=O)OCc3ccc(C(=O)O)cc3)=C(CSc3nnnn3C)CO[C@@H]21 | 63% | – |
| CO[C@@]1(NC(=O)Cc2ccc(N(C)C)cc2)C(=O)N2C(C(=O)OC(c3ccccc3)c3ccccc3)=C(CSc3nnnn3C)CO[C@@H]21 | 53% | – |
| COc1ccccc1C(=O)N[C@]1(OC)C(=O)N2C(C(=O)OCc3ccc(C(=O)O)cc3)=C(CSc3nnnn3C)CO[C@@H]21 | 26% | – |
| CCC(C)Oc1ccccc1C(=O)N[C@]1(OC)C(=O)N2C(C(=O)OCc3ccc(C(=O)O)cc3)=C(CSc3nnnn3C)CO[C@@H]21 (stereo partly drawn) | 39% | – |
